RAM inhibit: yeast RAM network inhibition; S. cerevisiae dse1pr::URA3 reporter, 5-FOA growth OD615, 2 d; analog-sensitive cbk1-as2 kinase mutant strain; inhibition, % at 50 µM; 1.8% of 190,000 active; AID 868;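 active = inhibition above a set limit, 3 SD over mean compound inhibition, cut at about 8.4% in these data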;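 also: 0% = DMSO-only wells with no growth and 100% = 10 µM 1-NA-PP1 full growth; inhibition rescues growth on 5-FOA so higher OD means more RAM inhibition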
INS promoter inh: TRM-6 insulin promoter activity inhibition; TRM-6 cells, insulin promoter-eGFP reporter, imaging; reporter expression induced with tamoxifen; inhibition, % at 2 µM; 0.9% of 130,000 active; AID 1273;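 active = inhibition above the mean plus 3 SD, with well images judged a real hit on visual review, cut at about 60% in these data, passing the limit was not always enough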
Yeast life ext: extends the lifespan of yeast; S. cerevisiae growth with nicotinamide, OD615; deaD strain in restrictive glucose medium; inhibition of the nicotinamide effect, % at 10 µM; 0.68% of 130,000 active; AID 775;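 active = inhibition above a set limit, placed 3 SD over the median of all compounds, cut at about 26% in these data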;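 also: 0% = nicotinamide-treated wells and 100% = cells grown without nicotinamide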
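Assay system: engineered S. cerevisiae DeaD replicative-lifespan strain, galactose-grown log-phase cells; Buffer or medium: CSMM-D glucose medium, restrictive; Probe or stimulus: nicotinamide 1.5 mM; Compound: single dose 10 µM compound, 0.25% DMSO; Schedule: 4 h preincubation then 48 h treatment at 30 °C; Technique: OD615 measurement.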
Measles CPE: protection of cells from measles virus; AID 841; protection (pct of control), % at 4 µM; 1.5% of 140,000 active; Measles virus-infected cells, CPE protection, absorbance; in the data active = protection mostly above about 24%, no sharp cut-off; inactive = mostly below about 26%
BB579 growth dn: yeast BB579 growth reduction in restrictive medium; S. cerevisiae BB579 growth, OD615, 48 h; inhibition, % at 10 µM; 0.51% of 140,000 active;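 active = inhibition above a set limit, 3 SD over the mean compound inhibition, cut at about 44% in these data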
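Assay system – yeast BB579 (DeaD) · Dosing – single compound dose of 10 µM, 0.25% DMSO final · Detection – OD615 turbidity measurement · Buffer or medium – CSMM-D restrictive synthetic medium containing dextrose (glucose) · Benchmarks – positive control amphotericin B 10 µg/mL · Incubation – 48 h exposure, 30 °C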
MDM2 E3 inh: Mdm2 E3 ligase (human) inhibition; cell-based MDM2 ubiquitination luciferase reporter, 2 h; 0 = plate control, 100 = twice control, blank-subtracted; signal enhancement, % at 5 µM; 0.11% of 210,000 active; AID 1230;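 active = signal enhancement of 30% or more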;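 also: luminescence tracks abundance of the self-degrading MDM2-luciferase fusion protein; higher signal means inhibition of MDM2 E3 ligase activity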
Target sequence (Q00987 whole entry, looked up, the tested form may be a part): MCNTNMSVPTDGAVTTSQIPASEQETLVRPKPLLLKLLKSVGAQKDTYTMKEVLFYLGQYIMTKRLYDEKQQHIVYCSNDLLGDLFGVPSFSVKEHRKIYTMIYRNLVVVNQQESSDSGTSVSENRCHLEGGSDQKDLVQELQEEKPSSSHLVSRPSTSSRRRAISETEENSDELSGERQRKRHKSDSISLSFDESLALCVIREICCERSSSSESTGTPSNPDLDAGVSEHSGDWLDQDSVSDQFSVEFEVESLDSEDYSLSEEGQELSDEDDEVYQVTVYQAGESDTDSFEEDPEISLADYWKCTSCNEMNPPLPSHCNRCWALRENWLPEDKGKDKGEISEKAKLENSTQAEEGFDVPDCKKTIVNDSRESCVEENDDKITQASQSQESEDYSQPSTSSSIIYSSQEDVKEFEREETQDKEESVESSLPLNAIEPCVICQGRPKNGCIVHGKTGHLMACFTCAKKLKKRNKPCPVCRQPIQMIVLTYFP
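Test system: mammalian cells stably expressing self-ubiquitinating, self-degrading MDM2 E3–luciferase fusion; Amount: 2000 cells in each well; Medium: DMEM; Schedule: 4 h settle plus 2 h compound, 37 °C; Technique: SteadyLite luciferase luminescence after 15 min room-temperature reagent incubation; Benchmarks: plate control and blank wells.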
* marks the source's active call; other numbers are inactive results; . = no result given. Shown are actives, neighbours in structure and some others; about 4% of the full set was active somewhere.

SMILES	RAM inhibit	INS promoter inh	Yeast life ext	Measles CPE	BB579 growth dn	MDM2 E3 inh
CC(C)CCn1c(=O)c(C(=O)N/N=C/c2cccc(F)c2)c(O)c2ccccc21	0	.	38*	3	13	-2
O=c1[nH]c(O)c(/C=C2\C=Nc3ccccc32)[nH]1	.	.	.	.	.	-8
Cc1ccc2c(c1)c1ccc3c(c1n2C)C(=O)C=CC3=O	.	.	.	.	.	40*
Cn1c(-c2ccccc2)cnc1SCC(=O)N1CCCCC1	3	7	.	18*	-22	-63
Cc1cc(C)nc(SC2=CS(=O)(=O)c3ccccc32)n1	1	6	-9	26	-7	4
CCCCNC(=O)c1cc2cc(CC)ccc2[nH]1	.	.	.	.	.	-6
CSc1nc(-c2ccccc2)nn1S(=O)(=O)c1ccccc1	-1	31	.	3	-5	0
COc1ccc(C(=O)O)cc1S(=O)(=O)Nc1cccc(C(F)(F)F)c1	2	35	-15	6	-16	9
CCCCCCN1CC(C(=O)OCC)C(=O)C1=O (stereo not given)	-1	.	50*	12	-4	-5
CN(C)S(=O)(=O)c1ccc(C(=O)Nc2cc(S(=O)(=O)Nc3ccccc3Cl)ccc2N2CCCCC2)cc1	8.6*	15	6	11	-37	-6
Cc1ccsc1C1Nc2ccc3ncccc3c2C2=C1C(=O)CCC2 (stereo not given)	0	-23	-3	14	-28	34*
COc1cc(/C=N/OCC(=O)Nc2cc(C)on2)ccc1OCc1ccccc1	8	4	3	75*	-71	-16
CC(=O)N(CC(C)(C)CC=C(C)C)c1ccccc1	0	65*	.	5	-34	-5
C=CCn1c(C)cc(C(=O)COc2ncnc3sccc23)c1C	2	.	44*	33	-21	-45
Cc1csc(NC(=O)c2cccn2C)n1	1	24	-20	6	-22	-12
O=C(CC1NCCNC1=O)NC1Cc2ccccc2C1 (stereo not given)	.	.	.	.	.	-10
CCOC(=O)N/N=C/c1ccc(OCCSc2ccc(Cl)cc2)c(OC)c1	9.9*	26	10	21	-20	-7
COc1ccc(/C=C/C(=O)OCC(=O)Nc2ccc(N3CCOCC3)cc2)cc1OC	.	.	.	.	.	-9
Cc1noc(C)c1COC(=O)Cc1ccc(Cl)cc1	1	18	2	48*	-21	-16
COC(=O)c1sc2ncccc2c1OCc1c(Cl)cccc1Cl	3	.	-15	9	-13	-8
CCOC(=O)CSc1nnc(CCCCCN2C(=O)c3cccc4cccc(c34)C2=O)o1	11*	-41	10	16	-60	1
CN1CCN(S(=O)(=O)c2cc([N+](=O)[O-])ccc2Cl)CC1	0	.	.	.	.	-9
CNC(=O)C(=O)N/N=C/c1ccc(Br)cc1	0	71*	.	.	.	2
CN(C)c1ccc(N/C=C/C(=O)C(C)(C)C)cc1	2	61	0	53*	-50	-8
CCc1cc2c(SCC(=O)N(C)C3CCS(=O)(=O)C3)ncnc2s1 (stereo not given)	.	.	.	.	.	-17
SMILES	RAM inhibit	INS promoter inh	Yeast life ext	Measles CPE	BB579 growth dn	MDM2 E3 inh
COc1ccc(S(=O)(=O)NCc2cc(-c3ccccc3Cl)no2)cc1	0	-164	.	.	.	0
Cc1nn(-c2ccccc2)c(C)c1C(=O)OCC(=O)N1CC(=O)Nc2ccccc21	2	93*	-12	26	-18	-14
O=c1[nH]c2ccccc2nc1/C=C/c1ccc(Cl)cc1	1	67	.	.	.	-13
COc1cc(O)c2c(c1)OC(C)(C)CC2=O	1	-45	-11	0	-15	-11
CCCNC(=O)COC(=O)c1ccccc1OCc1ccc(Cl)cc1	0	43	-13	5	15	0
COc1ccc2nc(SCc3cccc(C)c3)nc(C)c2c1	6	.	-7	8	-47	-10
COc1ccc(C2=NCC(CSc3nccc(=O)[nH]3)S2)cc1 (stereo not given)	0	86*	-7	4	-38	-15
CCOC(=O)c1ccc(-n2nc(C)cc2C)cc1	.	.	.	.	.	-17
Cc1ccc(C(=O)Oc2ccc(Cl)c3cccnc23)cc1[N+](=O)[O-]	1	-53	-28	5	68*	20
Cc1c(O)c(S(=O)c2ccccc2)c(=O)n(-c2ccccc2)c1-c1ccccc1 (stereo not given)	4	-15	61*	23	-42	-7
CC(C)=C1SC(N2CCN(c3ccc(Cl)cc3)CC2)=NC1=O	2	71*	.	.	.	-14

Bioassay records: PubChem, several laboratories
